# Published values pooled from the literature.
# Compare with care: the assays were run in different laboratories.
# Target: Serine/threonine-protein kinase RIO3 (RIOK3, Homo sapiens, UniProt O14730)
# Residues used in one study (O14730 1-519): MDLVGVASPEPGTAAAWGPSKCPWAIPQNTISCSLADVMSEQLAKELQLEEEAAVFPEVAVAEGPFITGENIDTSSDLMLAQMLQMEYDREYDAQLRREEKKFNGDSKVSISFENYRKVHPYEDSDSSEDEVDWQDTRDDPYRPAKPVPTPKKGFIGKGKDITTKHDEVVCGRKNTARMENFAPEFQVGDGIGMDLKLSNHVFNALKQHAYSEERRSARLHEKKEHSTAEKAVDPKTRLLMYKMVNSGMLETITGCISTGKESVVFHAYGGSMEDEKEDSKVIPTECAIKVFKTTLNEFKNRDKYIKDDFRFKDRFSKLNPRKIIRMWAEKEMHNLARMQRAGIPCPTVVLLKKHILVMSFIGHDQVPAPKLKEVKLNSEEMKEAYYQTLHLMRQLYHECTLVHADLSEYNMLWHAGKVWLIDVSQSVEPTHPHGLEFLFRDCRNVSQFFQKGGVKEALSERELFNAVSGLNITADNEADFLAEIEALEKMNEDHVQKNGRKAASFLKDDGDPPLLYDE
SMILES,assay,conditions,remaining binding [%]
CN(C)c1nccc(-c2cnn3ncccc23)n1,binding,1 µM,100
O=C(c1ccc(Nc2ncc(Cl)c(-c3ccc(Cl)s3)n2)cc1)N1CCC(N2CCCC2)CC1,"binding, competition with immobilised ligand",1 µM,0
N[C@H]1CCN(c2nccc(-c3cnn4ncccc34)n2)C1,binding,1 µM,81
C=CC(=O)N1CCC(C(=O)NCC(=O)N2CCN(c3nc(-c4cnc(N)nc4C(F)F)nc(N4CCOCC4)n3)CC2)CC1,"binding, competition with immobilised ligand",1 µM,100
CO[C@@H](C)c1c(Nc2ccc([C@@H](N(C)C(=O)C3CCS(=O)(=O)CC3)C(F)(F)F)cc2)cnc2cc(Cl)nn12,"cell-free assay, competition with immobilised ligand",1 µM,90
CCN1CCN(Cc2ccc(C(=O)Nc3ccc(C)c(Oc4ccc5c(c4)CC(=O)N5)c3)cc2C(F)(F)F)CC1,"binding, competition with immobilised ligand",1 µM,100
CNC(=O)c1ccc(Nc2ncc(C(F)(F)F)c(NCc3nccnc3N(C)S(C)(=O)=O)n2)cc1,"cell-free assay, competition with immobilised ligand",0.1 µM,55
COc1cnc(Nc2cccc(S(N)(=O)=O)c2)nc1N1CCN(c2ccccc2)C(=O)C1,"binding, competition with immobilised ligand",1 µM,57
CN(C)c1ncc(F)c(-c2cnn3ncccc23)n1,binding,1 µM,100
O=C(c1ccc(Nc2nccc(-c3cc4ccccc4s3)n2)cc1)N1CCC(N2CCCC2)CC1,"binding, competition with immobilised ligand",1 µM,0.9
CCCOc1ccc([C@H]2[C@H](C(=O)O)[C@@H](c3ccc4c(c3)OCO4)CN2CC(=O)Nc2c(CC)cccc2CC)cc1,"cell-free assay, competition with immobilised ligand",1 µM,100
O=C(NCC1CCOCC1)c1n[nH]cc1NC(=O)c1c(F)cccc1F,"binding, competition with immobilised ligand",1 µM,84
CNC(=O)[C@@H]1CC[C@@H](n2c(-c3ccc4cnccc4c3)nc3ccc(C(=O)NCc4cccc(C(N)=O)c4)cc32)C1,"binding, competition with immobilised ligand",1 µM,88
CCS(=O)(=O)c1cc2cc(C[C@](O)(CC(C)(C)c3ccc(F)cc3C(N)=O)C(F)(F)F)[nH]c2cn1,"cell-free assay, competition with immobilised ligand",1 µM,91
COc1ccnn2ncc(-c3ccnc(N(C)C)n3)c12,binding,1 µM,100
O=C(c1ccc(Nc2ncc(Cl)c(-c3cc4ccccc4s3)n2)cc1)N1CCC(N2CCCC2)CC1,"binding, competition with immobilised ligand",1 µM,0
O=C1NC(c2ccccn2)Sc2ccccc21 (stereo not shown),"cell-free assay, competition with immobilised ligand",1 µM,91
c1cnn2ncc(-c3ccnc(N4CCC45COC5)n3)c2c1,binding,1 µM,93
COc1cc(-c2cn(C3CCc4ccccc4N(CC(F)(F)F)C3=O)nn2)ccc1-n1ccc(C)n1 (stereo not shown),"cell-free assay, competition with immobilised ligand",1 µM,100
C[C@H]1CCN(c2nccc(-c3cnn4ncccc34)n2)C1,binding,1 µM,100
c1cncc(-c2cccc(Nc3nccc(NC4CCCCC4)n3)c2)c1,"binding, competition with immobilised ligand",10 µM,80
O=C(N1CCS(=O)(=O)CC1)N1C[C@H](c2ccc(OC(F)(F)F)cc2)C[C@H](c2nc(C3CC3)no2)C1,"cell-free assay, competition with immobilised ligand",1 µM,85
